Experimental findings from ChEMBL document CHEMBL5223160, “Lipase-Catalyzed Synthesis and Biological Evaluation of N-Picolineamides as Trypanosoma cruzi Antiproliferative Agents” (ACS Med Chem Lett, 2023) are described below.

Active and inactive are the calls of the source. No cut-off for these calls is given here.

In one data set the test system is Vero. The data set is described as follows: Cytotoxicity against african green monkey Vero cells at 10 to 600 uM incubated for 72 hrs by resazurin dye based fluorescence assay. The settings on record: chlorocebus sabaeus, dose 10-600 µM. The format is toxicity, cell-based. The gist of the method: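 Vero cells were exposed to compounds at 10–600 μM for 72 h at 37 °C. Viability was read by resazurin fluorescence at 590 nm. CC50 was taken as the concentration reducing cell proliferation by 50%, reported ± standard deviation.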

Data set [1] deals with Trypanosoma cruzi. Kind of data set: Antitrypanosomal activity against GFP-expressing intracellular Trypanosoma cruzi Y trypomastigotes infected in african green monkey Vero cells assessed as inhibition of parasite proliferation incubated for 72 hrs by fluorescence based microplate reader analysis.
For data set [2], the system named is Trypanosoma cruzi. The data set is described as follows: Antitrypanosomal activity against GFP-expressing intracellular Trypanosoma cruzi Y trypomastigotes infected in african green monkey Vero cells assessed as decrease in infection level incubated for 72 hrs by fluorescence based microplate reader analysis. The format is functional, organism-based. The gist of the method: (§1)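 Vero cells infected with GFP-expressing T. cruzi Y-strain parasites. After parasite removal, compounds were added at one-tenth of their Vero CC50. At 72 h postinfection, cells were lysed and parasite fluorescence was read. Percentage of infected cells and amastigotes per 100 cells were also determined, with nifurtimox as reference.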

Data set [3] relates to Trypanosoma cruzi. Kind of data set: Antitrypanosomal activity against GFP-expressing intracellular Trypanosoma cruzi Y trypomastigotes infected in african green monkey Vero cells assessed as decrease in number of amastigotes/100 cells incubated for 72 hrs by fluorescence based microplate reader analysis. The format is functional, organism-based. The gist of the method:
as §1

In data set [4] the test system is Trypanosoma cruzi. The data set is described as follows: Antitrypanosomal activity against GFP-expressing intracellular Trypanosoma cruzi Y trypomastigotes infected in african green monkey Vero cells assessed as reduction in infected cell percentage at 40 uM incubated for 72 hrs in the presence of nifurtimox by fluorescence based microplate reader analysis. Type of data set: functional, organism-based. The procedure, abridged:
(§2)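 GFP T. cruzi Y-infected Vero cells were cotreated after parasite removal with nifurtimox at 35 μM plus test compound at 20 μM or 40 μM. At 72 h postinfection, percentage of infected cells was determined against nontreated infected controls. Significance was set at p < 0.05.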

In data set [5] the test system is Trypanosoma cruzi. The data set is described as follows: Antitrypanosomal activity against GFP-expressing intracellular Trypanosoma cruzi Y trypomastigotes infected in african green monkey Vero cells assessed as reduction in infected cell percentage at 20 uM incubated for 72 hrs in the presence of nifurtimox by fluorescence based microplate reader analysis. The format is functional, organism-based. The gist of the method: as §2

One may read the IC50 as the concentration at which inhibition is half-maximal.

In the case of `CCCCCCCC/C=C/CCCCCCCC(=O)NCc1cccnc1`, the Activity entry in the data set on Vero is on record as “Non-Toxic”.

As to `CCCCCCCCCCCC(=O)NCc1ccncc1`, the Activity result with Vero was “Non-Toxic”.

With `CCCCCCCC/C=C/CCCCCCCC(=O)NCc1ccncc1`, the Activity result with Vero is on record as “Non-Toxic”. Still for that read-out and setting: then `CC/C=C\C/C=C\C/C=C\CCCCCCCC(=O)NCc1cccnc1`, with “Non-Toxic”; and `CCCCCC(=O)NCc1ccncc1`, with “Non-Toxic”. Same read-out and setting: then `CCCCC/C=C\C/C=C\CCCCCCCC(=O)NCc1cccnc1`, with “Non-Toxic”; and `CC(=O)NCc1ccncc1`, with “Non-Toxic”; and `CCCCCCCC/C=C\CCCCCCCC(=O)NCc1cccnc1`, with “Non-Toxic”. In the case of `CCCCCCCCCCCC(=O)NCc1ccccn1`, the IC50 in the data set on Trypanosoma cruzi [1] is > 100 µM. For the same compound, the Activity entry in the data set on Vero is listed as “Non-Toxic”.

Take `CCCCCCCCCCCCCCCCCC(=O)NCc1ccncc1`: in the data set with Vero, the Activity result is given as “Non-Toxic”.

`CC/C=C/C/C=C/C/C=C/CCCCCCCC(=O)O`: in the data set on Vero, the Activity entry is given as “Toxic”. As to `CCCCCCCCCCCCCCCCCC(=O)NCc1cccnc1`, in the data set with Vero, the Activity result was “Non-Toxic”. On to `CCCCCCCC/C=C/CCCCCCCC(=O)NCc1ccccn1`, for which, in the data set on Trypanosoma cruzi [1], the IC50 was found to be 47.6 µM. For the same compound, the Activity entry with Vero is “Non-Toxic”. The result in the data set on Trypanosoma cruzi [2], in the data set with Trypanosoma cruzi [3] and with Trypanosoma cruzi [4] was Active. Regarding `CCCCCCCCC/C=C\CCCCCCC(=O)O`, in the data set on Vero, the Activity entry is “Toxic”. On the same count and under the same terms, the entry for `CCCCC/C=C\C/C=C\CCCCCCCC(=O)NCc1ccccn1` is “Non-Toxic”; for `CC/C=C\C/C=C\C/C=C\CCCCCCCC(=O)NCc1ccccn1` it is “Non-Toxic”. The same measure, in the same setting: then `CCCCCCCC/C=C\CCCCCCCC(=O)NCc1ccccn1`, with “Non-Toxic”.

For `CCCCCCCCCCCCCCCCCC(=O)NCc1ccccn1`, the result with Trypanosoma cruzi [5], in the data set on Trypanosoma cruzi [2] and in the data set on Trypanosoma cruzi [3] was Active. In the data set on Trypanosoma cruzi [1], the IC50 was determined as 16.4 µM. Besides, the Activity result with Vero is listed as “Non-Toxic”. For the compound `CCCCCCCCCCCC(=O)NCc1cccnc1`, the Activity result in the data set with Vero is “Non-Toxic”. Regarding `CCCCC/C=C/C/C=C/CCCCCCCC(=O)O`, the Activity entry in the data set with Vero is reported as “Toxic”. Still for that read-out and setting: the entry for `CCCCCCCCCCCCCCCC(=O)NCc1ccncc1` is “Non-Toxic”.
